Published values gathered from unrelated publications.
Each line is one published result; the experiments were not run side by side.
ABL1 non-phosphorylated: Tyrosine-protein kinase ABL1, non-phosphorylated (ABL1, Homo sapiens, UniProt P00519)
ABL1 Y253F phosphorylated: Tyrosine-protein kinase ABL1, phosphorylated (ABL1, Homo sapiens, UniProt P00519, Y253F)
ABL1 H396P phosphorylated: Tyrosine-protein kinase ABL1, phosphorylated (ABL1, Homo sapiens, UniProt P00519, H396P)
ABL1 F317L phosphorylated: Tyrosine-protein kinase ABL1, phosphorylated (ABL1, Homo sapiens, UniProt P00519, F317L)
ABL1 T315I phosphorylated: Tyrosine-protein kinase ABL1, phosphorylated (ABL1, Homo sapiens, UniProt P00519, T315I)
ABL1 F317I phosphorylated: Tyrosine-protein kinase ABL1, phosphorylated (ABL1, Homo sapiens, UniProt P00519, F317I)
ABL1 phosphorylated: Tyrosine-protein kinase ABL1, phosphorylated (ABL1, Homo sapiens, UniProt P00519)
ABL1 H396P: Tyrosine-protein kinase ABL1 (ABL1, Homo sapiens, UniProt P00519, H396P)
ABL1 Q252H non-phosphorylated: Tyrosine-protein kinase ABL1, non-phosphorylated (ABL1, Homo sapiens, UniProt P00519, Q252H)

SMILES | target | observed | technique | tested at | remaining binding [%]
COc1cnc(Nc2cccc(S(N)(=O)=O)c2)nc1N1CCN(c2ccccc2)CC1 | ABL1 non-phosphorylated | binding | competition with immobilised ligand | 1 µM | 70
C=CC(=O)N1CCC(C(=O)NCC(=O)N2CCN(c3nc(-c4cnc(N)nc4C(F)F)nc(N4CCOCC4)n3)CC2)CC1 | ABL1 Y253F phosphorylated | binding | competition with immobilised ligand | 1 µM | 90
O=C(NCCCN1CCOCC1)c1ccc(Nc2ncc(Cl)c(-c3ccc(Cl)s3)n2)cc1 | ABL1 H396P phosphorylated | binding | competition with immobilised ligand | 1 µM | 32
CN([C@@H]1CCc2c(CC(=O)O)c3ccccc3n2C1)S(=O)(=O)c1ccc(F)cc1 | ABL1 F317L phosphorylated | cell-free assay | competition with immobilised ligand | 1 µM | 92
O=C(NCC1CCOCC1)c1n[nH]cc1NC(=O)c1c(F)cccc1F | ABL1 non-phosphorylated | binding | competition with immobilised ligand | 1 µM | 88
CCN1CCN(Cc2ccc(C(=O)Nc3ccc(C)c(Oc4ccc5c(c4)CC(=O)N5)c3)cc2C(F)(F)F)CC1 | Tyrosine-protein kinase ABL1, non-phosphorylated (ABL1, Homo sapiens, UniProt P00519, F317I) | binding | competition with immobilised ligand | 1 µM | 1
Cn1nc(C(F)(F)F)cc1-c1cnc(N2CCc3cc(S(=O)(=O)Nc4c(F)cc(Cl)cc4F)cc(N4CCCC4=O)c32)nc1 | ABL1 T315I phosphorylated | cell-free assay | competition with immobilised ligand | 1 µM | 82
Nc1ncc2c(n1)-c1c([nH]c3ccc(C#CC4CC4)cc13)CCCC2 | ABL1 T315I phosphorylated | binding | competition with immobilised ligand | 1 µM | 97
N[C@H]1CCN(c2nccc(-c3cnn4ncccc34)n2)C1 | ABL1 non-phosphorylated | binding |  | 1 µM | 91
O=C(c1ccc(Nc2nccc(-c3cc4ccccc4s3)n2)cc1)N1CCC(N2CCCC2)CC1 | ABL1 H396P phosphorylated | binding | competition with immobilised ligand | 1 µM | 13
CSc1cccnc1N1CCN(Cc2nc3ccccc3[nH]2)CC1 | Tyrosine-protein kinase ABL1, non-phosphorylated (ABL1, Homo sapiens, UniProt P00519, F317L) | cell-free assay | competition with immobilised ligand | 1 µM | 100
O=C(NCCCN1CCOCC1)c1ccc(Nc2nccc(-c3cc4ccccc4s3)n2)cc1 | ABL1 F317I phosphorylated | binding | competition with immobilised ligand | 1 µM | 84
COc1cc(-c2cn(C3CCc4c(F)cccc4N(CC(F)(F)F)C3=O)nn2)ccc1-n1cnc(C)c1 (stereo not shown) | ABL1 phosphorylated | cell-free assay | competition with immobilised ligand | 1 µM | 100
Cc1cnn2ncc(-c3ccnc(N(C)C)n3)c2c1 | ABL1 H396P | binding |  | 1 µM | 81
O=C(c1ccc(Nc2ncc(Cl)c(-c3ccc(Cl)s3)n2)cc1)N1CCC(N2CCCC2)CC1 | ABL1 Q252H non-phosphorylated | binding | competition with immobilised ligand | 1 µM | 1
CN(C)c1nccc(-c2cnn3ncccc23)n1 | ABL1 non-phosphorylated | binding | competition with immobilised ligand | 1 µM | 98

SMILES | target | observed | technique | tested at | remaining binding [%]
c1cncc(-c2cccc(Nc3nccc(NC4CCCCC4)n3)c2)c1 | ABL1 non-phosphorylated | binding | competition with immobilised ligand | 10 µM | 35
CC(=O)C1=C(C)N(c2cccc(C(F)(F)F)c2)C(=O)N[C@@H]1c1ccc(C#N)nc1 | ABL1 T315I phosphorylated | cell-free assay | competition with immobilised ligand | 1 µM | 96.9
Cc1cnc(Nc2ccc(C(=O)N3CCC(N4CCCC4)CC3)cc2)nc1-c1cc2ccccc2s1 | ABL1 F317I phosphorylated | binding | competition with immobilised ligand | 1 µM | 57
O=C(Nc1c[nH]nc1C(=O)NC1CCNCC1)c1cc(F)cc(F)c1 | ABL1 F317I phosphorylated | binding | competition with immobilised ligand | 1 µM | 85
C[C@@H]1CCN(c2nccc(-c3cnn4ncccc34)n2)C1 | ABL1 phosphorylated | binding |  | 1 µM | 61
COc1cccc(CNC(=O)c2nc3scc(COCc4ccc(C(=O)O)cc4)c3c(=O)[nH]2)c1 | ABL1 Y253F phosphorylated | cell-free assay | competition with immobilised ligand | 1 µM | 84.6
CN(CCCC(F)(F)F)c1nccc(-c2cnn3ncccc23)n1 | ABL1 phosphorylated | binding |  | 1 µM | 100
CNC(=O)[C@@H]1CC[C@@H](n2c(-c3ccc4cnccc4c3)nc3ccc(C(=O)NCc4cccc(C(N)=O)c4)cc32)C1 | ABL1 F317L phosphorylated | binding | competition with immobilised ligand | 1 µM | 95
CO[C@H]1CC[C@H](CNc2ccc(S(=O)(=O)NC(=O)c3ccc(N4CCN(CC5=C(c6ccc(Cl)cc6)CC(C)(C)CC5)CC4)cc3Oc3cnc4[nH]ccc4c3)cc2[N+](=O)[O-])CC1 | ABL1 Q252H non-phosphorylated | cell-free assay | competition with immobilised ligand | 1 µM | 81
COc1ncc2cc3ccccc3nc2c1C#N | ABL1 F317L phosphorylated | cell-free assay | competition with immobilised ligand | 5 µM | 86
O=C(c1ccc(Nc2ncc(Cl)c(-c3cc4ccccc4s3)n2)cc1)N1CCC(N2CCCC2)CC1 | ABL1 T315I phosphorylated | binding | competition with immobilised ligand | 1 µM | 3.3
C[C@@H](c1ccc(-n2cnc3c(N)ncnc32)cc1)N1CCc2nn(C)c(Cc3ccccc3)c2C1=O | ABL1 F317I phosphorylated | binding | competition with immobilised ligand | 0.1 µM | 62
COc1cnc(Nc2cccc(S(N)(=O)=O)c2)nc1N1CCN(c2ccccc2)C(=O)C1 | ABL1 T315I phosphorylated | binding | competition with immobilised ligand | 1 µM | 77
c1cnn2ncc(-c3ccnc(N4CCC45COC5)n3)c2c1 | ABL1 H396P | binding |  | 1 µM | 66
O=C(NCc1ncc(C(F)(F)F)cc1Cl)c1ccc2c(c1)C1(CCS(=O)(=O)CC1)[C@@H](C1CC1)N2S(=O)(=O)c1ccc(F)cc1 | Tyrosine-protein kinase ABL1, phosphorylated (ABL1, Homo sapiens, UniProt P00519, M351T) | cell-free assay | competition with immobilised ligand | 1 µM | 94
